Columns and labels:
[1] = AUC in fasted healthy human at 400 mg administered as single dose suspension; type: ADME, organism-based; conditions: plasma
[2] = Half life in fasted healthy human at 200 mg QID, po administered as suspension for 7 days; type: ADME, organism-based; conditions: in vivo
Procedure, shortened: (§1)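 Healthy volunteers given oral suspension (40 mg/ml) for 7 days, fasted or with nutritional supplement (Boost); four-way crossover, 14–21-day washout, nonfat snacks ≤800 cal/day allowed. On day 7 only the morning dose was given; plasma sampled predose to 168 h after it. LC-MS/MS (LLOQ 5.00 ng/ml). t1/2 = ln(2)/K from log-linear terminal slope; Tmax as median.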

[3] = test system: Homo sapiens; test: Toxicity in healthy human assessed as dizziness at 200 mg QID, po administered as suspension for 7 days coadministered with nutritional supplement; type: organism-based; conditions: in vivo, 168 h
Procedure, shortened: (§2)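 Healthy volunteers (n = 12) took oral posaconazole suspension (40 mg/ml) with Boost at each dose for 7 days in a four-way randomized crossover with a 14- to 21-day washout. Subjects stayed fasted throughout, with nonfat snacks up to 800 cal/day allowed. Safety covered adverse events, vital signs, clinical labs and 12-lead ECG, with AEs tabulated by body system and severity per treatment.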

[4] = test system: Homo sapiens; test: Toxicity in healthy human assessed as asthenia at 400 mg BID, po administered as suspension for 7 days coadministered with nutritional supplement; type: organism-based; conditions: in vivo, 168 h
Procedure, shortened: (§3)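 Healthy volunteers monitored for adverse events, vital signs, clinical laboratory values and 12-lead ECG. Adverse events tabulated by body system or organ class and severity and summarized by treatment across the crossover regimens.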

[5] = test system: Homo sapiens; test: Toxicity in healthy human assessed as headache at 200 mg QID, po administered as suspension for 7 days coadministered with nutritional supplement; type: organism-based; conditions: in vivo, 168 h
Procedure, shortened: as §2, with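 “mg/ml)” for “mg/ml) with Boost at each dose”, “allowed. Where given, Boost was taken with each dose.” for “allowed.”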

[6] = Tmax in fasted healthy human at 400 mg administered as single dose suspension; type: ADME, organism-based; conditions: in vivo
Procedure, shortened: (§4)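 Single oral suspension dose in fasting healthy volunteers, alone, with 12 oz ginger ale, after esomeprazole 40 mg once each morning days −2 to 1, or both; four-way crossover, 7–10-day washout. EDTA plasma 0–168 h. LC-MS/MS (LLOQ 5.00 ng/ml). t1/2 = ln(2)/K from terminal log-linear regression; Tmax median.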

[7] = Apparent total body clearance in healthy human at 400 mg administered as single dose suspension coadministered with nutritional supplement and 10 mg metoclopramide; type: ADME, organism-based; conditions: in vivo, po
Procedure, shortened: (§5)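 A three-way crossover in 13 healthy subjects gave one 400 mg oral suspension dose with a nutritional supplement, either alone, with metoclopramide 10 mg orally three times daily on the day before and the day of dosing, or with a single 4 mg dose of loperamide. Plasma was taken 0–168 h for LC-MS/MS. Analysis was noncompartmental.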

[8] = Tmax in healthy human at 200 mg QID, po administered as suspension for 7 days coadministered with nutritional supplement; type: ADME, organism-based; conditions: in vivo; procedure, shortened: as §1
[9] = test system: Homo sapiens; test: Toxicity in healthy human assessed as adverse events at 400 mg BID, po administered as suspension for 7 days; type: organism-based; conditions: in vivo, 168 h; procedure, shortened: as §3
[10] = test system: Homo sapiens; test: Apparent total body clearance in fasted healthy human at 200 mg QID, po administered as suspension for 7 days; type: ADME, organism-based; conditions: in vivo, 168 h
Procedure, shortened: (§6)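 Twelve healthy subjects took oral suspension for 7 days as 400 mg BID or 200 mg QID, either fasting or with a Boost-type nutritional supplement, in a crossover with 14–21 day washouts. Nonfat snacks of 800 cal/day or less were allowed. Plasma was sampled 0–168 h after the day-7 morning dose only and analysed by LC-MS/MS. AUC is AUC_τ, normalized to dose.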

[11] = Cmax in fasted healthy human plasma at 400 mg administered as single dose suspension coadministered with acidic carbonated beverage; type: ADME, organism-based; set-up: dose 400 mg
Procedure, shortened: (§7)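 This was a four-way crossover in 12 healthy subjects with 7–10 day washouts. Each took one fasting 400 mg oral suspension dose, with 12 oz ginger ale and/or esomeprazole 40 mg once each morning on days −2 to 1, with dosing on day 1. Plasma was sampled 0–168 h and measured by LC-MS/MS (LLOQ 5.00 ng/ml). Analysis was noncompartmental, with CL/F = dose/AUC_I and V/F = (CL/F)/K.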

[12] = test system: Homo sapiens; test: Toxicity in healthy human assessed as asthenia at 400 mg BID, po administered as suspension for 7 days; type: organism-based; conditions: in vivo, 168 h; procedure, shortened: as §3
[13] = Apparent volume of distribution in fasted healthy human at 400 mg administered as single dose suspension after consumption of high fat meal; type: ADME, organism-based; conditions: in vivo, read-out: Vc/F
Procedure, shortened: (§8)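 In a crossover of 12 healthy subjects, each took a single 400 mg oral suspension dose 5 min before, midway through (about 10 min into a 20-min meal), or 20 min after a high-fat meal of about 50 g fat. Plasma was drawn 0–168 h and measured by LC-MS/MS. Parameters are noncompartmental, with AUC to the last measurable time.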

[14] = test system: Homo sapiens; test: Toxicity in healthy human assessed as adverse events at 400 mg administered as single dose suspension coadministered with proton pump inhibitor; type: organism-based; set-up: scale not given: the % may be the effect or the level left; conditions: in vivo; procedure, shortened: as §3
[15] = Apparent total body clearance in fasted healthy human at 400 mg administered as single dose suspension after consumption of high fat meal; type: ADME, organism-based; conditions: in vivo; procedure, shortened: as §8
[16] = test system: Homo sapiens; test: Toxicity in healthy human assessed as adverse events at 400 mg administered as single dose suspension coadministered with acidic carbonated beverage; type: organism-based; conditions: in vivo; procedure, shortened: as §3
[17] = test system: Homo sapiens; test: Toxicity in healthy human assessed as adverse events at 200 mg QID, po administered as suspension for 7 days; type: organism-based; conditions: in vivo, 168 h; procedure, shortened: as §3
[18] = test system: Homo sapiens; test: AUC in healthy human at 200 mg QID, po administered as suspension for 7 days coadministered with nutritional supplement; type: ADME, organism-based, Plasma; conditions: in vivo, 168 h; procedure, shortened: as §6
[19] = Half life in fasted healthy human at 400 mg administered as single dose suspension; type: ADME, organism-based; conditions: in vivo; procedure, shortened: as §4
[20] = Tmax in healthy human at 400 mg BID, po administered as suspension for 7 days coadministered with nutritional supplement; type: ADME, organism-based; conditions: in vivo; procedure, shortened: as §1
[21] = Half life in healthy human at 400 mg administered as single dose suspension coadministered with nutritional supplement and 4 mg loperamide as two 2 mg tablets; type: ADME, organism-based; conditions: in vivo
Procedure, shortened: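 Oral suspension (40 mg/ml) single dose with nutritional supplement plus loperamide 4 mg single dose, healthy volunteers, three-way crossover with 7–10-day washout. EDTA plasma drawn predose and 1–168 h postdose. LC-MS/MS assay (LLOQ 5.00 ng/ml). Noncompartmental parameters; Tmax reported as median (range).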

[22] = AUC in fasted healthy human at 400 mg administered as single dose suspension after consumption of high fat meal; type: ADME, organism-based; conditions: plasma; procedure, shortened: as §8
[23] = Apparent volume of distribution in healthy human at 400 mg administered as single dose suspension coadministered with nutritional supplement; type: ADME, organism-based; conditions: in vivo; procedure, shortened: as §5
[24] = Apparent total body clearance in healthy human at 400 mg administered as single dose suspension coadministered with nutritional supplement; type: ADME, organism-based; conditions: in vivo; procedure, shortened: as §5
[25] = Tmax in fasted healthy human at 400 mg administered as single dose suspension coadministered with acidic carbonated beverage and proton pump inhibitor; type: ADME, organism-based; conditions: in vivo; procedure, shortened: as §4
[26] = Apparent total body clearance in fasted healthy human at 400 mg administered as single dose suspension coadministered with proton pump inhibitor; type: ADME, organism-based; conditions: in vivo; procedure, shortened: as §7
[27] = Apparent total body clearance in fasted healthy human at 400 mg administered as single dose suspension coadministered with acidic carbonated beverage and proton pump inhibitor; type: ADME, organism-based; conditions: in vivo; procedure, shortened: as §7
[28] = Cmax in fasted healthy human plasma at 400 mg administered as single dose suspension coadministered with proton pump inhibitor; type: ADME, organism-based; set-up: dose 400 mg; procedure, shortened: as §7

CC[C@@H]([C@H](C)O)n1ncn(-c2ccc(N3CCN(c4ccc(OC[C@@H]5CO[C@@](Cn6cncn6)(c6ccc(F)cc6F)C5)cc4)CC3)cc2)c1=O [POSACONAZOLE]
AUC [1]: 4280 ng·h/mL
half-life [2]: 34.7 h
Activity [3]: 33%
Activity [4]: 25%
Activity [5]: 25%
Tmax [6]: 5 h
CL/F [7]: 993 mL/min
Tmax [8]: 4 h
Activity [9]: 75%
CL/F [10]: 21.2 L/h
Cmax [11]: 286 ng/mL
Activity [12]: 25%
Vd/F [13]: 757 L
Activity [14]: 25%
CL/F [15]: 395 mL/min
Activity [16]: 25%
Activity [17]: 75%
AUC [18]: 112000 ng·h/mL
half-life [19]: 27.4 h
Tmax [20]: 6 h
half-life [21]: 27.5 h
AUC [22]: 21000 ng·h/mL
Vd/F [23]: 1660 L
CL/F [24]: 823 mL/min
Tmax [25]: 6 h
CL/F [26]: 1930 mL/min
CL/F [27]: 1620 mL/min
Cmax [28]: 76.7 ng/mL

Source: ChEMBL document CHEMBL1671645, “Pharmacokinetics and absorption of posaconazole oral suspension under various gastric conditions in healthy volunteers” (Antimicrob Agents Chemother, 2009)
